# Measurements reported in the M2OR odorant receptor database.
# Experiments:
# Settings in all cases: stereoisomer not certain
# OR2B11 (Homo sapiens) = target: T1, OR2B11 (Homo sapiens) (UniProt Q5JQS5)
# T1 sequence (whole entry): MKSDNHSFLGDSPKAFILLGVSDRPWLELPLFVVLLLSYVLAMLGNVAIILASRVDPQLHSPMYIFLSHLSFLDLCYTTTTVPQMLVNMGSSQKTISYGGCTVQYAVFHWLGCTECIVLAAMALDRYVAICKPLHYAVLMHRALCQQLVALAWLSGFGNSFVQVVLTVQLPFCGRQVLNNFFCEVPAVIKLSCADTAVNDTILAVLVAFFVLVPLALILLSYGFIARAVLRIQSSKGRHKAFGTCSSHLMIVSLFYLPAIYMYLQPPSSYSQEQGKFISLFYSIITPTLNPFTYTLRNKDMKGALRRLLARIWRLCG
# In short: (§1)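 Transient luciferase assays in mammalian cell lines were common, though methods varied by source. The values come from published papers and their supplementary material, with extra details from the original authors when needed. Responsive refers to a measured signal the original authors judged statistically different from baseline, and non-responsive (inactive) to the remainder.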
# OR2B2 (Homo sapiens) = OR2B2 (Homo sapiens) (UniProt Q9GZK3)
# In short: as §1
# OR2B3 (Homo sapiens) = target: T2, OR2B3 (Homo sapiens) (UniProt O76000)
# T2 sequence (whole entry): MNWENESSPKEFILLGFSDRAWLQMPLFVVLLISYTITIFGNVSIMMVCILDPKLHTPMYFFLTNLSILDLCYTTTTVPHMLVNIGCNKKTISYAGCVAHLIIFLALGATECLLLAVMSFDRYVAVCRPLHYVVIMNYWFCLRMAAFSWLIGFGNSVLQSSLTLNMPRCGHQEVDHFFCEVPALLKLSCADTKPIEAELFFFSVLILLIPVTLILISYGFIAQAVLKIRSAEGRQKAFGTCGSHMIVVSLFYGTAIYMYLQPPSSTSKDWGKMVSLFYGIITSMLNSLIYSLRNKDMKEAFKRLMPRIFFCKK
# In short: as §1
# OR2B6 (Homo sapiens) = OR2B6 (Homo sapiens) (UniProt P58173)
# In short: as §1
# OR2BB [1] = tested on: OR2BB
# In short: as §1
# Target sequence in this assay (as listed by the source): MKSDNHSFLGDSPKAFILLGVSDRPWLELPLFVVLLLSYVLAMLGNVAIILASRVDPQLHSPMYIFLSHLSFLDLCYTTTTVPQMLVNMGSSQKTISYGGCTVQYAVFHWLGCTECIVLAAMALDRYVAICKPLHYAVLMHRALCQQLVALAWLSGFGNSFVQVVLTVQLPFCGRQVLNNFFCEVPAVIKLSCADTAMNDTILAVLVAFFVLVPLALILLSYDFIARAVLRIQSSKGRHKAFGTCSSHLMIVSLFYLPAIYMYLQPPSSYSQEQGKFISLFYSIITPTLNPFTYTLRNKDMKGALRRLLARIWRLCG
# OR2BB [2] = tested on: OR2BB; remark: listed apart in the source
# In short: as §1
# Target sequence in this assay (as listed by the source): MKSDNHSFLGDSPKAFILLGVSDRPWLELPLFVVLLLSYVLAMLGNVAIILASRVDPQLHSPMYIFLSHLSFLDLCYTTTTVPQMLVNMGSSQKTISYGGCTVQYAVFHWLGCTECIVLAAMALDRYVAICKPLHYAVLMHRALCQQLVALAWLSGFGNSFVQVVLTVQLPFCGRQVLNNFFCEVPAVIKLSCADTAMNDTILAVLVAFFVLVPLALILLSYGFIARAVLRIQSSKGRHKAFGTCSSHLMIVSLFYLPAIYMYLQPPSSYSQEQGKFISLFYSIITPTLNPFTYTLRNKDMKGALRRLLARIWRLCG
# OR2C1 (Homo sapiens) = target: T3, OR2C1 (Homo sapiens) (UniProt O95371)
# T3 sequence (whole entry): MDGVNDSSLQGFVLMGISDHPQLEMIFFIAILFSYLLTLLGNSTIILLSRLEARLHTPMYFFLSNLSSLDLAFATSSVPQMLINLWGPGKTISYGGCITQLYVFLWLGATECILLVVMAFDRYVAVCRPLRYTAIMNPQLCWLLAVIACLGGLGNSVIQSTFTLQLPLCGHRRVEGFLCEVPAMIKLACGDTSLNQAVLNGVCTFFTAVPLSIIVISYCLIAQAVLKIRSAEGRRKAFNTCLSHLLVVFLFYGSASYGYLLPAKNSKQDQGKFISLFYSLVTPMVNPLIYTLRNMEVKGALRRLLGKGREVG
# In short: as §1
# OR2BB [3] = tested on: OR2BB; remark: listed apart in the source
# In short: as §1
# Target sequence in this assay (as listed by the source): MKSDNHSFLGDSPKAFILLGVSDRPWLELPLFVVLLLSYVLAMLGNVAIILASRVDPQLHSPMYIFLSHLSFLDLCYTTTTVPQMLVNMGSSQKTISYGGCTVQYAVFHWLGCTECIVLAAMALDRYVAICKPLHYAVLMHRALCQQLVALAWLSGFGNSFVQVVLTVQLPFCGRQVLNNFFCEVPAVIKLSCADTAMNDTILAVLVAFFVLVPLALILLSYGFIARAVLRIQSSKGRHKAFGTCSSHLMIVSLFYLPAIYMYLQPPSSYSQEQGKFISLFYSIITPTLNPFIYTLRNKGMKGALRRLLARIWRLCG
# OR2BB [4] = tested on: OR2BB; remark: listed apart in the source
# In short: as §1
# Target sequence in this assay (as listed by the source): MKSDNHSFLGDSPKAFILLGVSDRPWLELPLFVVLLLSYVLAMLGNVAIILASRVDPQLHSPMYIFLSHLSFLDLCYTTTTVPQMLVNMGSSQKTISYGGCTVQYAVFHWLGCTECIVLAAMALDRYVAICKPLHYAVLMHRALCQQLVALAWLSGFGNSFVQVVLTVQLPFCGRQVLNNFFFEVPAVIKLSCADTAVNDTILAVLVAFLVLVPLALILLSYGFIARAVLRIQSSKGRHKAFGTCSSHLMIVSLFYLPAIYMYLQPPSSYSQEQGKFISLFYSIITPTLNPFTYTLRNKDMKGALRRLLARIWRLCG
# OR2BB [5] = tested on: OR2BB; remark: listed apart in the source
# In short: as §1
# Target sequence in this assay (as listed by the source): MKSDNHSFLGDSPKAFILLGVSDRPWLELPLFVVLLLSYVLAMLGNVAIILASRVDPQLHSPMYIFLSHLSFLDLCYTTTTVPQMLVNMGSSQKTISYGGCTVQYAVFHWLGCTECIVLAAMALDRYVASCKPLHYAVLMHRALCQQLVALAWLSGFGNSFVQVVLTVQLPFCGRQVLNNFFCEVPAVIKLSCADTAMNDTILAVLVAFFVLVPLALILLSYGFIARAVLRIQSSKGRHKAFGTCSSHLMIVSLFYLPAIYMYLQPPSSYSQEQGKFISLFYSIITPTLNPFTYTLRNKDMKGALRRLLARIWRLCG
# 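Also: active if original authors judged signal statistically different from baseline.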
# Chain of OR2B6 (Homo sapiens) (P58173 whole entry): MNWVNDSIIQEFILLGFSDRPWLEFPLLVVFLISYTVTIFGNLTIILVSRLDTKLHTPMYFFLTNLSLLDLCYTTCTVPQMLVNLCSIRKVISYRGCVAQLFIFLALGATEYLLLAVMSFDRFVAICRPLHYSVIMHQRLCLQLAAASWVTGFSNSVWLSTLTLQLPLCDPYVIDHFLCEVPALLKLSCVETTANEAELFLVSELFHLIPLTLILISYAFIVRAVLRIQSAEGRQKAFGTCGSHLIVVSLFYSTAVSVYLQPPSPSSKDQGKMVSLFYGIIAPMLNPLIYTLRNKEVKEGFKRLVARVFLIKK
# Chain of OR2B2 (Homo sapiens) (Q9GZK3 whole entry): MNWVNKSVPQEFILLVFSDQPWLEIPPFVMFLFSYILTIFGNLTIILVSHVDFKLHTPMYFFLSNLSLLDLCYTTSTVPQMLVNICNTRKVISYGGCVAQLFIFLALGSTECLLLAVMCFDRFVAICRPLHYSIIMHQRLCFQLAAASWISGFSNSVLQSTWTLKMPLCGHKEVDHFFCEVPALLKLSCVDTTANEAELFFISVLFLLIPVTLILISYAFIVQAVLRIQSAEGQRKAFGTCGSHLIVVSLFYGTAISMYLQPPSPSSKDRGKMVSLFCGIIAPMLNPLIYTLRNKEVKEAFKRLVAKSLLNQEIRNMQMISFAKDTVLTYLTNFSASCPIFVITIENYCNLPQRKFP
compound,measurement,setting,value
C=CCOC(=O)Cc1ccccc1,odorant receptor agonist call,OR2B11 (Homo sapiens),inactive
same,odorant receptor agonist call,OR2B2 (Homo sapiens),inactive
same,odorant receptor agonist call,OR2B3 (Homo sapiens),inactive
same,odorant receptor agonist call,OR2B6 (Homo sapiens),inactive
same,odorant receptor agonist call,OR2BB [1],inactive
same,odorant receptor agonist call,OR2BB [2],inactive
same,odorant receptor agonist call,OR2C1 (Homo sapiens),inactive
C=CCc1ccccc1,odorant receptor agonist call,OR2C1 (Homo sapiens),inactive
CCC1CCC(=O)O1 (stereo not drawn),odorant receptor agonist call,OR2C1 (Homo sapiens),inactive
O=c1cc(O)c2ccccc2o1,odorant receptor agonist call,OR2C1 (Homo sapiens),inactive
Cc1c([N+](=O)[O-])c(C)c([N+](=O)[O-])c(C(C)(C)C)c1[N+](=O)[O-],odorant receptor agonist call,OR2B11 (Homo sapiens),inactive
same,odorant receptor agonist call,OR2B2 (Homo sapiens),inactive
same,odorant receptor agonist call,OR2B6 (Homo sapiens),inactive
same,odorant receptor agonist call,OR2C1 (Homo sapiens),inactive
O=Cc1ccccc1,odorant receptor agonist call,OR2B3 (Homo sapiens),inactive
O=CC=Cc1ccccc1,odorant receptor agonist call,OR2B11 (Homo sapiens),active
same,odorant receptor agonist call,OR2B3 (Homo sapiens),inactive
same,odorant receptor agonist call,OR2BB [1],inactive
same,odorant receptor agonist call,OR2BB [3],inactive
same,odorant receptor agonist call,OR2BB [2],inactive
same,odorant receptor agonist call,OR2BB [4],inactive
same,odorant receptor agonist call,OR2BB [5],active
C=CCc1ccc(OC)cc1,odorant receptor agonist call,OR2B3 (Homo sapiens),inactive
